Assay outcomes from PubChem BioAssay.
Hits are enriched below; roughly 1.4% of the tested compounds scored in any of these assays.
CAL PDZ FP-1: blocks peptide binding to the human CAL PDZ domain; Q9HD26; purified CAL PDZ, TMR-peptide fluorescence polarization, 1 h; inhibition, % at 24.9 µM; 300,000 tested, 0.92% active;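 active = mean inhibition of at least 30% with at least half of replicates also reaching 30%; inconclusive = no clear call, values can overlap the other calls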;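 note: 0% = DMSO neutral control and 100% = excess unlabeled competitor peptide PRC23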
Glyco luc inh: blocks N-linked glycosylation in D54 reporter cells. D54 ERlucT glycosylation luciferase reporter, 24 h; percent of 100 nM tunicamycin response. reporter increase, % at 12.5 µM. 360,000 tested, 0.23% active. AID 588692;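 active = mean luciferase reporter signal, scaled so untreated is 0 and the glycosylation-blocking control 100, at or above a set limit in every replicate; inconclusive = mean reaches the limit but not every replicate does; inactive = mean below the limit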;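 note: luciferase carries N-glycosylation sites so blocking glycosylation raises the light; 0% = median of neutral control wells and 100% = median of 100 nM tunicamycin wells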
Vif imaging: HIV Vif inhibition; HEK293T cells, Vif self-association by quenched fluorescence, imaging, 24 h; inhibition, % at 7.49 µM; 340,000 tested, 0.35% active; AID 602346; in the data active = inhibition above about 50%, passing the limit was not always enough; inconclusive = no clear call, values can overlap the other calls; inactive = below about 31%
CDK5 inh: inhibitors of human CDK5/p35 kinase. Recombinant CDK5/p35, ADP-Glo luminescence, 60 min. inhibition, % at 10 µM. 330,000 tested, 0.01% active. AID 488839;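 active = highest replicate inhibition of at least 50% and at least 75% of replicates reaching 50%; inconclusive = only one of the two criteria met; inactive = both criteria failed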;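 note: plate controls were DMSO neutral control for no effect and GW8510 at 10 µM for full effect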
Target sequence (Q00535 whole entry, looked up): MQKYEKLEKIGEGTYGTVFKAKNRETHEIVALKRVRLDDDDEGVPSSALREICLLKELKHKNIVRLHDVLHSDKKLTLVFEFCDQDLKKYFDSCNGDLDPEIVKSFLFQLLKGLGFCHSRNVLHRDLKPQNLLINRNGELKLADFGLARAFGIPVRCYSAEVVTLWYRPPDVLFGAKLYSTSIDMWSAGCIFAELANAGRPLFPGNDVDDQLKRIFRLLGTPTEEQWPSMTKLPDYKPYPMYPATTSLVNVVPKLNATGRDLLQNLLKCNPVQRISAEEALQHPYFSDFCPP
Target sequence (Q15078 whole entry, looked up): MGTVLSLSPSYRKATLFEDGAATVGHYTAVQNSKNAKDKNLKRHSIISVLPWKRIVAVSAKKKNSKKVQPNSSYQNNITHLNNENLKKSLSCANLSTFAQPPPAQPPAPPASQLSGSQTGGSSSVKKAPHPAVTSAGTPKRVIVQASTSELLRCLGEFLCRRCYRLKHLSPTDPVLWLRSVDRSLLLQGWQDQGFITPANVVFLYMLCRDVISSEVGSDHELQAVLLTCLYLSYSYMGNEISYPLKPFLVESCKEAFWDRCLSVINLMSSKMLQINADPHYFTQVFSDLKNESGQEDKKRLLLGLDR
CAL PDZ FP-2: blocks peptide binding to human CAL PDZ domain; Q9HD26; inhibition, % at 20 µM; purified CAL PDZ, TMR-peptide fluorescence polarization, 1 h; 330,000 tested, 0.02% active; AID 504414;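 active = highest replicate inhibition of at least 40%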;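 note: plate controls were DMSO neutral control wells for no effect and unlabeled competitor peptide control wells for full effect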
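Material: tagged CAL PDZ domain; buffer or medium: 25 mM sodium phosphate pH 7.4, 150 mM NaCl, TCEP, IgG, Thesit; compound dosing: single point, 20 µM; schedule: 1 h incubation at room temperature before polarization reading; measured by: FP readout, S and P plane fluorescence; read-out basis: percent inhibition from loss of millipolarization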
PvdQ acylase: blocks Pseudomonas aeruginosa PvdQ acylase activity. purified PvdQ acylase, fluorescence plate reader. inhibition, % at 10 µM. 340,000 tested, 0.063% active. AID 488965; in the data active = inhibition above about 30%, passing the limit was not always enough; inconclusive = no clear call, values can overlap the other calls;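 note: 0% = vehicle neutral wells and 100% = reference inhibitor wells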
Starred values were filed as active, the others as inactive; ? = inconclusive; / = no result shown.

SMILES | CAL PDZ FP-1 | Glyco luc inh | Vif imaging | CDK5 inh | CAL PDZ FP-2 | PvdQ acylase
Cc1ccc(NC(=O)c2cc(S(=O)(=O)N(C)C)ccc2N2CCCC2)cc1F | -1.4 | 90.2* | -0.7 | -0.3 | -2.8 | -10.3
Cc1cnc(NC(=O)c2cc3c(C)nn(-c4ccccc4)c3s2)s1 | -5.9 | 0.2 | 52.8* | -1.4 | -1.4 | 7.8
COc1ccc(NC(=O)Nc2nnc(C(C)(C)C)s2)cc1 | 46.7* | -1.3 | -11.2 | 0.6 | -1.4 | -14.7
COc1ccc2c(c1)CCc1cc(C(=O)O)sc1-2 | -3.4 | 1.4 | 0.5 | -3.1 | 0.3 | -19.1
CCOc1ncccc1C(=O)OCC(=O)N(CC(C)C)C1CCS(=O)(=O)C1 (stereo unspecified) | 56.6* | -1.3 | 15.2 | -1.1 | -0.2 | -13.6
N#CC1=C(N)Oc2n[nH]c(-c3cccnc3)c2C1c1ccc([N+](=O)[O-])o1 (stereo unspecified) | 51.3* | 2.7 | -1.9 | 1.2 | -5.4 | -20.6
O=C(CSC1=N/C(=C/c2ccco2)C(=O)N1c1ccc(OC(F)F)cc1)NC1CCS(=O)(=O)C1 (stereo unspecified) | 7.4 | -2.3 | -1.8 | -0.4 | 0.1 | -4.4
CCN(CC)CCCNC(=O)c1cn(CC(C)C)c(=O)c2c1c1ccccc1n2C | 49.5* | -1.1 | 14.0 | 0.3 | -1.2 | -19.9
CN(C)c1ccc(C=c2c3ccccc3n3c2c2ccccc2[n+]3C)cc1 | 5.6 | -4.4 | -8.9 | 2.5 | 6.8 | -0.9
CCCn1c(N)c(C(=O)CN(C)CC(=O)Nc2c(C)cc(C)cc2C)c(=O)[nH]c1=O | -4.3 | 5.2 | -6.8 | -4.2 | -1.3 | -11.3
CC(=O)Oc1ccccc1C(=O)OCCN=C1NS(=O)(=O)c2ccccc21 | -3.4 | 1.9 | -2.3 | 2.1 | -0.8 | -13.9
Cc1cc(C)cc(NC(=O)/C=C/c2ccc([N+](=O)[O-])s2)c1 | -0.2 | 20.4 | 96.5* | 0.8 | -3.3 | 9.8
CCOc1ccc(C(=O)N2CCN(c3ccccn3)CC2)cc1 | -1.9 | -0.9 | 8.5 | -0.2 | 0.9 | -6.5
CC[C@]12c3[nH]c4ccc(Cl)cc4c3CCN1C(=O)[C@@H](CC(=O)NCc1ccc(OC)c(OC)c1)C[C@@H]2C(=O)N1CCN(C(=O)c2ccco2)CC1 | 6.7 | 1.2 | -7.5 | -1.0 | -0.7 | -7.4
O=C(Nc1cccc(S(=O)(=O)N2CCOCC2)c1)c1ccccn1 | 75.3* | 0.7 | -5.6 | 1.3 | 0.6 | -3.9
CSc1ncccc1C(=O)OCC(=O)N(CC(C)C)C1CCS(=O)(=O)C1 (stereo unspecified) | -1.4 | 2.2 | 9.1 | 2.5 | -0.7 | -18.0
Cc1ccc(C=NNc2nc3c([nH]2)c(=O)n(C)c(=O)n3C)cc1 | 0.5 | 4.0 | -6.5 | 0.4 | -0.1 | 7.7
COc1ccccc1-c1nc(S(=O)(=O)c2ccc(Cl)cc2)c(N(C)C)o1 | -0.6 | 4.0 | 52.8* | 0.6 | -2.8 | -10.1
C=CCOC(=O)C1=C[C@@H](c2csc3ccccc23)C[C@@H](OCCCCO)O1 | -3.7 | -1.5 | -5.8 | 0.2 | -0.5 | 3.0
COc1ccccc1NS(=O)(=O)c1ccc(C(=O)NCC(c2cccs2)N2CCOCC2)cc1 (stereo unspecified) | / | -1.0 | 8.8 | -8.2 | 0.4 | -0.8
CSc1nc(-c2ccc(C)cc2)[nH]c1S(=O)(=O)c1ccccc1 | 35.3* | -0.7 | -2.8 | 0.4 | / | -12.9
CCOCCCNC(=O)CN1C(=O)/C(=C/c2ccccc2C)Sc2ccccc21 | 31.3* | -0.5 | -15.8 | 0.7 | -1.4 | -4.3
CC(=O)Nc1ccc(NC(=O)COc2ccc(-c3ccc(C#N)cc3)cc2)cc1 | -2.0 | -0.1 | 54.8* | 1.1 | 0.2 | 2.6
COC(=O)c1ccccc1-c1c2ccc(=N)cc-2oc2cc(N)ccc12 | / | 1.0 | -4.4 | 3.8 | 108.8* | -9.4
O=[N+]([O-])c1cccc(NNS(=O)(=O)c2ccccc2F)c1 | -1.1 | 0.3 | 24.7 | 0.5 | -0.6 | 5.4
CCOC(=O)/C(C#N)=C/c1ccc(SC)cc1 | -2.7 | 1.3 | -0.4 | 1.3 | -4.0 | 44.8*
CC1(C)CC(NC(=O)C2CCN(S(=O)(=O)c3ccccc3C(F)(F)F)CC2)CC(C)(C)N1 | -2.2 | 0.0 | 6.9 | -1.9 | 1.3 | -28.5
